Tests used:
[1] = target: Coagulation factor X (Homo sapiens) (UniProt P00742); assay: Binding affinity to human factor10a
Plasma = assay: Anticoagulant activity in human plasma assessed as concentration required to double prothrombin time; type: functional
[2] = Cmax in rat plasma at 20 mg/kg, po; type: ADME, organism-based; parameters: dose 20 mg/kg, route oral
Summary of the method: (§1)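 Fasted Fisher rats (n = 3) got one 20 mpk oral gavage, suspended in acacia or CMC/Tween 80. Citrated blood was taken at set times and spun to plasma. Drug level was read as anti-Xa equivalents: plasma at 37 °C for 15 min, S-2222 substrate, human fXa 0.4 U/ml, 405 nm kinetic over 10 min. Values came from triplicate spiked-plasma standards by four-parameter logistic fit; AUC by area algorithm.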

[3] = AUC(0 to 7 hrs) in rat plasma at 20 mg/kg, po; type: ADME, organism-based; parameters: time < 7 hr, dose 20 mg/kg, route oral; summary of the method: as §1

Chain of Coagulation factor X (Homo sapiens) (P00742 41-179 limits assumed): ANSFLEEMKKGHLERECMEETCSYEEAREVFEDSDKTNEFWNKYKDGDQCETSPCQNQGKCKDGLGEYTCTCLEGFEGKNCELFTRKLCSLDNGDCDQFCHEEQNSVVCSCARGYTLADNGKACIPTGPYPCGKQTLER
Chain of Coagulation factor X (Homo sapiens) (P00742 235-488 limits assumed): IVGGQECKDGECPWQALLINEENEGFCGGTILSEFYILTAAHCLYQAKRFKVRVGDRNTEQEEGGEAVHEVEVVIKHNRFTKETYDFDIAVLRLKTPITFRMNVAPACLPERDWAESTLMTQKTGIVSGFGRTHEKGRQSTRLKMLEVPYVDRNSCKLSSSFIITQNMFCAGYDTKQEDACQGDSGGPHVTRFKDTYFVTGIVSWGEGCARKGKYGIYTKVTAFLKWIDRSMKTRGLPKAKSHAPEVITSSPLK

Row | Structure (SMILES) | Kapp [1] | Activity (Plasma) [µM] | Cmax [2] [µM] | AUC(0-t) at 7 h [3] [ng·h/mL]
1 | O=C(N[C@@H](C(=O)N1CCC(CN2CCC(O)C2)CC1)c1ccccc1)c1ccc2cc[nH]c2c1 (stereo not given in full) | 5 10^6L/mol | – | – | –
2 | O=C(N[C@@H](C(=O)N1CCC(CN2CCC(O)CC2)CC1)c1ccccc1)c1ccc2cc[nH]c2c1 | 10 10^6L/mol | – | – | –
3 | CN1CCC(C2CCN(C(=O)[C@H](NC(=O)c3ccc4cc[nH]c4c3)c3ccccc3)CC2)CC1 | 450 10^6L/mol | 1.5 | 4 | 19000
4 | O=C(N[C@@H](C(=O)N1CCC(CN2CCC(CO)CC2)CC1)c1ccccc1)c1ccc2cc[nH]c2c1 | 0.7 10^6L/mol | – | – | –
5 | CCN(CC)CC1CCN(C(=O)[C@H](NC(=O)c2ccc3cc[nH]c3c2)c2ccccc2)CC1 | 28 10^6L/mol | 2.3 | – | –
6 | O=C(N[C@@H](C(=O)N1CCC(CN2CCCC2)CC1)c1ccccc1)c1ccc2cc[nH]c2c1 | 24 10^6L/mol | 2.2 | – | –
7 | O=C(N[C@@H](C(=O)N1CCC(CN2CCNCC2)CC1)c1ccccc1)c1ccc2cc[nH]c2c1 | 3.9 10^6L/mol | – | – | –
8 | CN1CCN(CC2CCN(C(=O)[C@H](NC(=O)c3ccc4cc[nH]c4c3)c3ccccc3)CC2)CC1 | 1.5 10^6L/mol | – | – | –
9 | O=C(N[C@@H](C(=O)N1CCC(CN2CCCCC2)CC1)c1ccccc1)c1ccc2c(Cl)c[nH]c2c1 | 710 10^6L/mol | 1.1 | 1.7 | 10000
10 | CC(C)NCC1CCN(C(=O)[C@H](NC(=O)c2ccc3cc[nH]c3c2)c2ccccc2)CC1 | 7.8 10^6L/mol | – | – | –
11 | O=C(N[C@@H](C(=O)N1CCC(CN2CCC[C@H]2CO)CC1)c1ccccc1)c1ccc2cc[nH]c2c1 | 9.7 10^6L/mol | – | – | –
12 | Cc1c[nH]c2cc(C(=O)N[C@@H](C(=O)N3CCC(CN4CCCCC4)CC3)c3ccccc3)ccc12 | 110 10^6L/mol | 1.5 | 2.4 | 14000
13 | O=C(N[C@@H](C(=O)N1CCC(CN2CC[C@@H](O)C2)CC1)c1ccccc1)c1ccc2cc[nH]c2c1 | 4 10^6L/mol | – | – | –
14 | O=C(N[C@@H](C(=O)N1CCC(CN2CCC[C@@H]2CO)CC1)c1ccccc1)c1ccc2cc[nH]c2c1 | 18 10^6L/mol | 2.2 | – | –
15 | O=C(N[C@@H](C(=O)N1CCC(CN2CCCCC2)CC1)c1ccccc1)c1ccc2cc[nH]c2c1 | 48 10^6L/mol | 1.2 | 4.7 | 23000
